B1: GFP aptamer (parent)
chain: GCUUCUGGACUGCGAUGGGAGCACGAAACGUCGUGGCGCAAUUGGGUGGGGAAAGUCCUUAAAAGAGGGCCACCACAGAAGC

Variants of: B1
Assay: HiTS-RAP
Conditions: with EGFP
In short: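 Aptamer templates containing a T7 promoter and ter site were sequenced on an Illumina GAIIx flowcell, transcribed in situ with T7 RNA polymerase and halted with GST-Tus for 30 minutes at 37°C. Clusters were imaged after 30 minutes at room temperature with EGFP-mOrange at 0.04 nM to 625 nM in fivefold steps. Kd was obtained from per-lane weighted Hill fits to decay-corrected, sequencing-normalised, per-sequence mean intensities, geometrically averaged over lanes. Three lanes entered that average, and non-rising sequences were given 125 nM.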

Row | Variant | Kd [nM]
1 | C13A | 14.6
2 | C13U | 4.53
3 | A40U | 21.7
4 | A40C | ≥ 125
5 | A40G | 4.95
6 | A27G A77G | 4.47
7 | A64U | ≥ 125
8 | A64G | ≥ 125
9 | A64C | ≥ 125
10 | G25A G33A | 11.9
11 | U16A | 5.38
12 | U16G | 2.69
13 | U16C | 6.81
14 | A20G G33A | 49
15 | G69C | ≥ 125
16 | G48U | 21.3
17 | G48C | ≥ 125
18 | G48A | ≥ 125
19 | U60A | 1.71
20 | U60G | 5.38
21 | C10U G33A | 29.6
22 | C76U | 37.1
23 | C76G | 28.8
24 | C76A | 13.6
25 | A20G G25A | 10.8

Row | Variant | Kd [nM]
26 | A27G C70U | 17
27 | G44A | 5.26
28 | G44C | 34.8
29 | C10U U47C | 1.58
30 | G21C | 5.13
31 | G21U | 6
32 | G21A | ≥ 125
33 | G30A G68A | 31.8
34 | A27G G68A | 17.3
35 | A9U | 6.86
36 | A9C | 8
37 | C32U U43C | 2.27
38 | A28G U47C | 1.08
39 | A28G U47A | 3.89
40 | U31C U42C | 19.5
41 | G30A C74U | 5.86
42 | A52U | ≥ 125
43 | A52C | 43.6
44 | C29G | 4.09
45 | C29U | 4.49
46 | C29A | 3.32
47 | A27G G46A | 12.7
48 | A72G C74U | 7.35
49 | A27G U31C | 4.55
50 | C37U | 19.1

Row | Variant | Kd [nM]
51 | C37G | 15.5
52 | A20G G30A | 30.3
53 | A27G G33A | 5.11
54 | C29U U31C | 2.86
55 | A23G A26G | 35.8
56 | A20G A28G | 15.5
57 | G78A | 13.2
58 | G78C | 43.8
59 | C37U U43C | 12.8
60 | G65C | 35.3
61 | G65A | 12.4
62 | U11C U31C | 14.2
63 | C10U A27G | 3.1
64 | A26G C73U | 5.43
65 | G51U | 28.8
66 | G51A | 8.55
67 | A79U | 7.52
68 | A79C | 18.6
69 | A79G | 4.31
70 | A20G C58U | 11.5
71 | A26G C70U | 0.997
72 | U31G | 3.99
73 | U31C | 4.31
74 | G50C | 67.7
75 | G50A | 68

Row | Variant | Kd [nM]
76 | C24U C58U | 2.39
77 | C22G | 29.1
78 | G25A A26G | 6.06
79 | A63C | ≥ 125
80 | A63G | 8.55
81 | A63U | ≥ 125
82 | G30A G33A | 27.8
83 | U31C A41G | 3.04
84 | C32U | 4.26
85 | C22U A41G | 21.2
86 | G35C | ≥ 125
87 | U6A | 8.81
88 | U6G | 7.45
89 | U6C | 8.4
90 | A62C | 4
91 | A62U | 3.36
92 | A62G | 3.54
93 | C13U U34C | 36.2
94 | A28U | 4.46
95 | A28G | 4.55
96 | A28C | 6.92
97 | A20G | 8.28
98 | A20U | ≥ 125
99 | U11A | 4.13
100 | U11C | 24.2

Row | Variant | Kd [nM]
101 | G33A C73U | 8.48
102 | G19C | ≥ 125
103 | G19U | ≥ 125
104 | U43C A77G | 5.23
105 | C5U | 4.3
106 | C5G | 5.26
107 | A26G A41G | 2.97
108 | G49A | 21.5
109 | U34C A77G | 18
110 | A41G A77G | 7.24
111 | A20G A26G | 7.96
112 | U47C C73U | 44.3
113 | A28G G44A | 4.96
114 | U59C | 16.6
115 | C22U C58U | 12.7
116 | C73G | 7.26
117 | C10U C29U | 3.83
118 | G17C | ≥ 125
119 | G17A | ≥ 125
120 | G17U | 5.8
121 | U31C G68A | 28.1
122 | U11C A77G | 9.02
123 | U47G | 5.28
124 | U47C | 8.1
125 | U47A | 8.14

Row | Variant | Kd [nM]
126 | A40G A77G | 4.67
127 | C22U G68A | 18
128 | G25A U43C | 2.24
129 | C10G | 4.07
130 | C10U | 4.3
131 | C29U C74U | 1.86
132 | G14A C32U | 15.4
133 | A80U | 6.99
134 | C74G | 14.5
135 | U16C U59C | 7.5
136 | G38C | 83.5
137 | G38U | 14.5
138 | G38A | 28
139 | G25A U31C | 3.75
140 | C24U A28G | 2.43
141 | C37U A77G | 2.53
142 | A20G A79G | 37.9
143 | G81U | 4.53
144 | A28G C58U | 1.28
145 | A72G C73U | 8.64
146 | C32U G68A | 60.2
147 | G18U | ≥ 125
148 | C58G | 29.1
149 | A26G C32U | 5.01
150 | G25A C58U | 2.17

Row | Variant | Kd [nM]
151 | C22U A28G | 10.1
152 | G14A A28G | 4.8
153 | U42C C74U | 1.05
154 | U31C A79G | 3.52
155 | A41G C74U | 5.07
156 | C24U A41G | 11.7
157 | U31C G44A | 1.82
158 | A28G U31C | 5.74
159 | C13U A40G | 3
160 | G33A | 11.6
161 | G33C | ≥ 125
162 | G33U | 35.1
163 | U43A | 5.22
164 | U43G | 19.5
165 | C22U U43C | 2.31
166 | U31C A75G | 14
167 | C10U C13U | 15.1
168 | G67U | 9.04
169 | G67C | 11.8
170 | G67A | 14.2
171 | U34G | 6.01
172 | A28G A41G | 2.01
173 | G8A | 26.7
174 | G8C | 61.5
175 | A23G C74U | 2.27

Row | Variant | Kd [nM]
176 | U42G | 7.09
177 | U42A | 31.8
178 | U42C | 6.72
179 | A27U | 3.98
180 | A27C | 4.47
181 | C70G | 43.1
182 | C70A | 79.2
183 | C70U | 7.23
184 | U31C C58U | 1.14
185 | A41G U43C | 12.7
186 | U34C C58U | 68.2
187 | A28G C37U | 7.93
188 | C24U A27G | 7.09
189 | A27G A28G | 4.44
190 | A15C | 66.2
191 | A15G | 4.76
192 | A15U | 10.3
193 | A61U | 4.9
194 | A61G | 3.47
195 | A61C | 5.03
196 | A28G G46A | 14.2
197 | C82G | 10.1
198 | C82A | 3.36
199 | C82U | 4.16
200 | A28G A77G | 2.55

Row | Variant | Kd [nM]
201 | U56A | ≥ 125
202 | U56C | ≥ 125
203 | U56G | 3.15
204 | U47C A79G | 62.1
205 | C39G | 9.2
206 | C13U U42C | 3.54
207 | G8A G14A | 20.2
208 | G45C | 178
209 | G45A | 28.2
210 | G45U | 22.7
211 | C24U G68A | 54.1
212 | U31C U43C | 1.5
213 | A27G U34C | 9.07
214 | G14C | 25.1
215 | G14A | 7.34
216 | G14U | 4.92
217 | G14A A26G | 7.76
218 | A75U | 26.3
219 | A75G | 9.8
220 | A23G A27G | 5.79
221 | A20G A27G | 4.69
222 | U3A | 3.51
223 | U3C | 4.42
224 | A15G G25A | 2.42
225 | G30A A75G | 41.1

Row | Variant | Kd [nM]
226 | A20G U60A | 7.33
227 | G36C | ≥ 125
228 | G36A | 63.3
229 | A15G A28G | 3.9
230 | U11C A27G | 3.8
231 | U4A | 4.17
232 | U4G | 4.6
233 | U4C | 7.99
234 | A9G A27G | 21
235 | U31C A40G | 4.07
236 | G12C | 30.6
237 | G12A | 22.4
238 | G12U | 18.9
239 | A20G G44A | 13
240 | G7U | 23.4
241 | G7A | 43.8
242 | G7C | 88.1
243 | G30C | 4.2
244 | G30A | 4.37
245 | G30U | 3.95
246 | C10U C37U | 14.3
247 | G25A A27G | 5.68
248 | C29U U34C | 20.1
249 | C57U | ≥ 125
250 | C57A | ≥ 125

Row | Variant | Kd [nM]
251 | C57G | ≥ 125
252 | G55A | ≥ 125
253 | G55C | 50.8
254 | G55U | 9.31
255 | A72C | ≥ 125
256 | A72G | 3.33
257 | A26U | 4.33
258 | A26C | 4.53
259 | G25A A28G | 5.89
260 | A54U | ≥ 125
261 | C71G | 37.3
262 | C71A | ≥ 125
263 | A27G C71U | 17.8
264 | C24A | 10.6
265 | C24U | 4.82
266 | C24G | 13.2
267 | A20G A41G | 19.6
268 | A23G U34C | 1.23
269 | A66G C74U | 12.3
270 | C24U G33A | 5.72
271 | A53G | 33.3
272 | U11C A40G | 4.63
273 | G25U | 3.87
274 | U59C A77G | 0.842
275 | A41C | 10.1

Row | Variant | Kd [nM]
276 | G25A A77G | 3.54
277 | C10U A20G | 3.79
278 | C10U A28G | 4.55
279 | U16C A28G | 4.74
280 | A77U | 10.8
281 | A77G | 4.77
282 | C10U A23G | 5.08
283 | A26G U31C | 3.77
284 | A23U | 11.2
285 | G68A | 27.5
286 | A66U | 8.88
287 | C13U A41G | 10
288 | A27G C58U | 0.55
289 | G25A C74U | 4.63
